In ChEMBL document CHEMBL4813992, “Ring closure strategy leads to potent RIPK3 inhibitors” (Eur J Med Chem, 2021):
The source made the active and inactive calls. The calls are words filed in the database; no cut-off is given here.

What was measured:
Activin receptor type-1B = Activin receptor type-1B (Homo sapiens, UniProt P36896); assay: Inhibition of human ALK4 using ATP as substrate incubated for 120 mins by ADP-glo based luminescence assay
HT-29 [1] = assay: Anti-necroptotic activity in human HT-29 cells assessed as inhibition of TNFalpha/Z-VAD-fmk (TSZ)-induced necroptosis by measuring increase in cell viability by celltiter-glo luminescent cell viability assay; format: functional, cell-based
Summary of the method: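 HT-29 cells or MEFs were pretreated with compound or DMSO for 1 h, then stimulated with TNF (20 ng/mL), Smac mimetic (100 nM) and z-VAD. Viability was read as ATP level by CellTiter-Glo (24 h per methods; 40 h per legends). EC50 is the geometric mean of at least two runs ± SEM.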

HT-29 [2] = assay: Cytotoxicity against human HT-29 cells assessed as cell death at 20 uM by celltiter-glo luminescent cell viability assay; format: cell-based; details: ht-29, 20 µM
Summary of the method: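 HT-29 cells were given a compound concentration gradient without TSZ stimulation. Viability was read as ATP level by luminescence. Cell death above 30% at 20 µM was scored as significant toxicity.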

CYP1A2 = CYP1A2 (Homo sapiens, UniProt P05177); assay: Inhibition of CYP1A2 (unknown origin) at 10 uM incubated for 20 mins by LC-MS/MS analysis; format: ADME
CYP1A2, sequence (P05177 whole entry): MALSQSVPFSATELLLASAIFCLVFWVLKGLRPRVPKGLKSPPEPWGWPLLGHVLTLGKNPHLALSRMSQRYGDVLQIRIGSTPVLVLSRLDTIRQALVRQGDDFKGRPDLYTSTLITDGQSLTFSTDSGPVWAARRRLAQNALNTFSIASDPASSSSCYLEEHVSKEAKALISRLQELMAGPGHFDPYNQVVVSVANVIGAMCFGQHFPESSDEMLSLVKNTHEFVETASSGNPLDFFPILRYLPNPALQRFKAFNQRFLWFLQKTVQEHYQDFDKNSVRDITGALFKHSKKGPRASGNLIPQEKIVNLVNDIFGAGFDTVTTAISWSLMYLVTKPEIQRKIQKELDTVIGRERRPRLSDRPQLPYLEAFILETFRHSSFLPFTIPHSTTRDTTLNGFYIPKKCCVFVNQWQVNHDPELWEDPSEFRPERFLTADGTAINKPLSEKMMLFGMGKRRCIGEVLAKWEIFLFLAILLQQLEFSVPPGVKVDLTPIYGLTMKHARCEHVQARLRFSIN

[3] = Metabolic stability in human liver microsomes assessed as intrinsic clearance by LC-MS/MS analysis; format: ADME, Microsome
MEF = assay: Anti-necroptotic activity in mouse MEF cells assessed as inhibition of TNFalpha/Smac mimetic/Z-VAD-fmk (TSZ)-induced necroptosis by measuring increase in cell viability by celltiter-glo luminescent cell viability assay
[4] = target: Receptor-interacting serine/threonine-protein kinase 3 (Homo sapiens, UniProt Q9Y572); assay: Binding affinity to human wild type RIPK3 (M1/Q307) expressed in bacterial expression system by Kinomescan method
Summary of the method: (§1)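 KINOMEscan competition binding assay. Kinases were expressed as tags on T7 phage grown in E. coli BL21, or produced in HEK-293 cells and DNA-tagged. Kinase, ligand-loaded streptavidin beads and compound were combined in binding buffer (20% SeaBlock, 0.17x PBS, 0.05% Tween 20, 6 mM DTT) for 1 h at room temperature with shaking. Bound kinase was read by qPCR.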

[5] = target: Receptor-interacting serine/threonine-protein kinase 2 (Homo sapiens) (UniProt O43353); assay: Inhibition of RIPK2 (unknown origin) at 10 uM
Receptor-interacting serine/threonine-protein kinase 2 (Homo sapiens), sequence (O43353 whole entry): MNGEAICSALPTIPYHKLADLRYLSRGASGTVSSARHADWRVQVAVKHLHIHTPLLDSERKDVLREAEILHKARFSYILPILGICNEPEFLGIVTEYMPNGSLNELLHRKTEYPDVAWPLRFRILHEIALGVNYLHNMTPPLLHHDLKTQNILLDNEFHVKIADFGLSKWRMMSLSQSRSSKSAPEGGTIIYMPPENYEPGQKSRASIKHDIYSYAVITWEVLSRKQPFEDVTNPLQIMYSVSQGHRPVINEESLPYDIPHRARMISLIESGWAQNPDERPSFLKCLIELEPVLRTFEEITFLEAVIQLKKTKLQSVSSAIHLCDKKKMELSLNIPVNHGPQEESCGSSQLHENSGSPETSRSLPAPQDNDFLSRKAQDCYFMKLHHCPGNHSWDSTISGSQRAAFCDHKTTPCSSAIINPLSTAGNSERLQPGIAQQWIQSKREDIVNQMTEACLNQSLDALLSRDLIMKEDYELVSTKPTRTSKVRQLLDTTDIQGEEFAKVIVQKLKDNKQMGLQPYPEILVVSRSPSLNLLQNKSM

[6] = Metabolic stability in human liver microsomes assessed as half life by LC-MS/MS analysis; format: ADME, Microsome
[7] = Apparent permeability of the compound across apical to basolateral side in human Caco-2 cells; format: ADME, cell-based; details: read-out: permeability
[8] = Metabolic stability in mouse liver microsomes assessed as half life by LC-MS/MS analysis; format: ADME, Microsome
CYP3A4 [9] = target: T1, CYP3A4 (Homo sapiens, UniProt P08684); assay: Inhibition of CYP3A4 (unknown origin) at 10 uM using testosterone as substrate incubated for 20 mins by LC-MS/MS analysis; format: ADME; details: probe testosterone
T1 sequence (P08684 whole entry): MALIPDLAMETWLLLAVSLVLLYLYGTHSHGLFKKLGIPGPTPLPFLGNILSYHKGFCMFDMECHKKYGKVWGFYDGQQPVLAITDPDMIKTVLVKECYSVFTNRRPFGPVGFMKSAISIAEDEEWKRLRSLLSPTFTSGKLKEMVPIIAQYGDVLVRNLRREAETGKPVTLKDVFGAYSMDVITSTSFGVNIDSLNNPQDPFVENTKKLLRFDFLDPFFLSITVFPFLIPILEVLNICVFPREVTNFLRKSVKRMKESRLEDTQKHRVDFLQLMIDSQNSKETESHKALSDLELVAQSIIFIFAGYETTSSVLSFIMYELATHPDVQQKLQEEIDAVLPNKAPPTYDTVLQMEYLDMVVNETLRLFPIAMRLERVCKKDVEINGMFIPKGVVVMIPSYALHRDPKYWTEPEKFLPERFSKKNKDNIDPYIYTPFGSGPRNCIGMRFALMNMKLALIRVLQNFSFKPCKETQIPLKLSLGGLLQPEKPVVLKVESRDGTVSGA

CYP3A4 [10] = target: T1, CYP3A4; assay: Inhibition of CYP3A4 (unknown origin) at 10 uM using midazolam as substrate incubated for 20 mins by LC-MS/MS analysis; format: ADME; details: probe midazolam
[11] = target: Platelet-derived growth factor receptor alpha (Homo sapiens, UniProt P16234); assay: Inhibition of PDGFRA (unknown origin) using FAM-labeled peptide as substrate preincubated for 10 mins followed by substrate addition measured after 60 mins in presence of ATP by caliper mobility shift assay
[12] = target: Epidermal growth factor receptor (Homo sapiens, UniProt P00533); assay: Inhibition of EGFR (unknown origin) using FAM-labeled peptide as substrate preincubated for 10 mins followed by substrate addition measured after 60 mins in presence of ATP by caliper mobility shift assay
Epidermal growth factor receptor, sequence (P00533 whole entry): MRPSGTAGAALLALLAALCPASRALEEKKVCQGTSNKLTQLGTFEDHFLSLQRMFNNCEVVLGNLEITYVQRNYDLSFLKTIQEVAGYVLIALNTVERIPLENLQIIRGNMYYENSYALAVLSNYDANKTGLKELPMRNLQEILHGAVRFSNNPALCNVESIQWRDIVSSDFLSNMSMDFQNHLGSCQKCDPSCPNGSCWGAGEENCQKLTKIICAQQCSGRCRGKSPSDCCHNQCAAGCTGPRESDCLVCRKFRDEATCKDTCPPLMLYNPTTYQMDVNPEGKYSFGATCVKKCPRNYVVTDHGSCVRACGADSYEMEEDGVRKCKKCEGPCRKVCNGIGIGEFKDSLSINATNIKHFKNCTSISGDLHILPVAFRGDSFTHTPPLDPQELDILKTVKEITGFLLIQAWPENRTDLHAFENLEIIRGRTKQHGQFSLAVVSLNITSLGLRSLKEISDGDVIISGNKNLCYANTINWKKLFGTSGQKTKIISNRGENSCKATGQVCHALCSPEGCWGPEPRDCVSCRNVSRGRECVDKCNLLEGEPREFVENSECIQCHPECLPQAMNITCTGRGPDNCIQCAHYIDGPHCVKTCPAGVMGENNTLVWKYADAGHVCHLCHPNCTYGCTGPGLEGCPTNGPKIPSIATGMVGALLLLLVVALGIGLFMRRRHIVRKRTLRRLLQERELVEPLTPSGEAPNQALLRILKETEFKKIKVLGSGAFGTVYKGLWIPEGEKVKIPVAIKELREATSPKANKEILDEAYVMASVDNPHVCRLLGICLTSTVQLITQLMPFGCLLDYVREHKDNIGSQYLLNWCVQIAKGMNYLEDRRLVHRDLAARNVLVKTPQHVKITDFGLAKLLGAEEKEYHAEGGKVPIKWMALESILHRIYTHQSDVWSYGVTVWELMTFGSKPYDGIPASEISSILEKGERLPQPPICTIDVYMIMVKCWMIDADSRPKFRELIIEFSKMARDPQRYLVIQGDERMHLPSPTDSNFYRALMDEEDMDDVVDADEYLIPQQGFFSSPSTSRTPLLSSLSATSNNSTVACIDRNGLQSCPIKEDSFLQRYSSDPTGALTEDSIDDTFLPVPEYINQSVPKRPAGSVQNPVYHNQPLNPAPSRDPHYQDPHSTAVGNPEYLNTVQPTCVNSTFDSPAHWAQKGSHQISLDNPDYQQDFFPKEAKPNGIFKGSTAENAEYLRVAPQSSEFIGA

Mus musculus [13] = assay: Anti-necroptosis activity against TNFalpha-induced C57BL/6J mouse systemic inflammatory response syndrome model assessed as reduction in hypothermia at 5 mg/kg, ip measured after 15 mins; format: functional, organism-based
Summary of the method: (§2)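 C57BL/6 mice were given vehicle (sterile PBS with 40% PEG400) or compound at 5 mg/kg i.p. about 15 min before i.v. mouse TNFa ([…]). Body temperature and survival were monitored. Temperature changes are shown as means ± SEM per group.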

Mus musculus [14] = assay: Antiinflammatory activity in TNFalpha-induced C57BL/6J mouse systemic inflammatory response syndrome model assessed as reduction in IL-6 production in serum at 5 mg/kg, ip measured 4 hrs after TNFalpha stimulation by ELISA; format: functional, organism-based
Summary of the method: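 C57BL/6 mice were dosed i.p. at 5 mg/kg in PBS/40% PEG400 about 15 min before i.v. mouse TNFa ([…]). Mice were killed 4 h after TNFa and serum IL-6 was measured by ELISA.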

[15] = Metabolic stability in mouse liver microsomes assessed as intrinsic clearance by LC-MS/MS analysis; format: ADME, Microsome
[16] = Protein binding in human plasma by LC-MS/MS analysis; format: ADME, cell-free; details: read-out: PPB (converted)
[17] = Protein binding in rat plasma by LC-MS/MS analysis; format: ADME, cell-free; details: read-out: PPB (converted)
[18] = Apparent permeability of the compound across basolateral to apical side in human Caco-2 cells; format: ADME, cell-based; details: read-out: permeability
[19] = Efflux ratio of apparent permeability across basolateral to apical side over apical to basolateral side in human Caco-2 cells; format: ADME, cell-based
[20] = target: Phosphatidylinositol 4,5-bisphosphate 3-kinase catalytic subunit alpha isoform (Homo sapiens, UniProt P42336); assay: Inhibition of human PI3Kalpha using ATP as substrate at 25 uM incubated for 60 mins by ADP-glo based luminescence assay
[21] = target: Mixed lineage kinase domain-like protein (Homo sapiens) (UniProt Q8NB16); assay: Inhibition of MLKL (unknown origin) polymerization
[22] = target: Receptor-interacting serine/threonine-protein kinase 1 (Homo sapiens, UniProt Q13546); assay: Binding affinity to human wild type RIPK1 (M1/K305) expressed in bacterial expression system by Kinomescan method
Summary of the method: as §1

[23] = target: Serine/threonine-protein kinase B-raf (Homo sapiens, UniProt P15056); assay: Inhibition of BRAF (unknown origin) in presence of ATP by Lanthascreen TR-FRET assay
Serine/threonine-protein kinase B-raf, sequence (P15056 whole entry): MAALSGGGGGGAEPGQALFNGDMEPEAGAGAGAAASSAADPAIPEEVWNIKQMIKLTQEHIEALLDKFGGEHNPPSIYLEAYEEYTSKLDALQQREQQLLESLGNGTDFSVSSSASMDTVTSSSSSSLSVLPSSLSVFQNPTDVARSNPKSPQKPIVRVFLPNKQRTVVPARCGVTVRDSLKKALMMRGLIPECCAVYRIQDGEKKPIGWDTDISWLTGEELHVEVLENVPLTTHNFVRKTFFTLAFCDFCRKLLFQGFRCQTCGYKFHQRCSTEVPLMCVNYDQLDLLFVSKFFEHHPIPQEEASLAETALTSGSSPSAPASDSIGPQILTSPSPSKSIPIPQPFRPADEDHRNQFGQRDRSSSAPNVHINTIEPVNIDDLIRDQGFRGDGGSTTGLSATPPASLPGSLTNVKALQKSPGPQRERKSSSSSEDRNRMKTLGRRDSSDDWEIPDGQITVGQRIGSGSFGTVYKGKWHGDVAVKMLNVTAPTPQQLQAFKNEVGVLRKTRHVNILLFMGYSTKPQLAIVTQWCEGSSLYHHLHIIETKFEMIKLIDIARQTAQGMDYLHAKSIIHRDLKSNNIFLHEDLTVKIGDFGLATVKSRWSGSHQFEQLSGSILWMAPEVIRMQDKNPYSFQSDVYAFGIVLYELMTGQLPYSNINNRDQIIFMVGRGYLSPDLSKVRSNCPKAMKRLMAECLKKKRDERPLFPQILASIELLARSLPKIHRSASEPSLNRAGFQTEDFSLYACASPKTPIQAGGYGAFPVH

CYP2D6 = CYP2D6 (Homo sapiens, UniProt P10635); assay: Inhibition of CYP2D6 (unknown origin) at 10 uM incubated for 20 mins by LC-MS/MS analysis; format: ADME
CYP2D6, sequence (P10635 whole entry): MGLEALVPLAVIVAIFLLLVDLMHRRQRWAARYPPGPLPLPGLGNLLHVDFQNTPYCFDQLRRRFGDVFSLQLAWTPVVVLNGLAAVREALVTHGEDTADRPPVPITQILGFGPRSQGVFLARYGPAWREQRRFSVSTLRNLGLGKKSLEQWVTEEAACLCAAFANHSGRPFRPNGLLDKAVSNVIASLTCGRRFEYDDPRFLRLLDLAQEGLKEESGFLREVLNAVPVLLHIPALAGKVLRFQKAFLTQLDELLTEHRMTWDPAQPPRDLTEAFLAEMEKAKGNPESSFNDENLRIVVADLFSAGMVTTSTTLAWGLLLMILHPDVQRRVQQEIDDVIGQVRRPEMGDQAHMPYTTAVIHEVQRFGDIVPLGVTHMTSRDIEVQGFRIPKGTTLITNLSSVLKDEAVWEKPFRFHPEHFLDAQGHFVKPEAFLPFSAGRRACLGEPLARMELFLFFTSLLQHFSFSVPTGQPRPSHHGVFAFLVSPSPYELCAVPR

[24] = target: Voltage-gated inwardly rectifying potassium channel KCNH2 (Homo sapiens, UniProt Q12809); assay: Inhibition of human ERG expressed in CHO-K1 cells by QPatch - automated patch-clamp technology; format: cell-based
[25] = target: Serine/threonine-protein kinase mTOR (Homo sapiens, UniProt P42345); assay: Inhibition of mTOR (unknown origin) using ATP as substrate after 60 mins by Lance ultra assay
[26] = Protein binding in mouse plasma by LC-MS/MS analysis; format: ADME, cell-free; details: read-out: PPB (converted)
CYP2C9 = CYP2C9 (Homo sapiens, UniProt P11712); assay: Inhibition of CYP2C9 (unknown origin) at 10 uM incubated for 20 mins by LC-MS/MS analysis; format: ADME
Mus musculus [27] = assay: Anti-necroptosis activity against TNFalpha-induced C57BL/6J mouse systemic inflammatory response syndrome model assessed as reduction in lethal shock at 5 mg/kg, ip measured after 15 mins; format: functional, organism-based
Summary of the method: as §2

CYP2C19 = CYP2C19 (Homo sapiens, UniProt P33261); assay: Inhibition of CYP2C19 (unknown origin) at 10 uM incubated for 20 mins by LC-MS/MS analysis; format: ADME
CYP2C19, sequence (P33261 whole entry): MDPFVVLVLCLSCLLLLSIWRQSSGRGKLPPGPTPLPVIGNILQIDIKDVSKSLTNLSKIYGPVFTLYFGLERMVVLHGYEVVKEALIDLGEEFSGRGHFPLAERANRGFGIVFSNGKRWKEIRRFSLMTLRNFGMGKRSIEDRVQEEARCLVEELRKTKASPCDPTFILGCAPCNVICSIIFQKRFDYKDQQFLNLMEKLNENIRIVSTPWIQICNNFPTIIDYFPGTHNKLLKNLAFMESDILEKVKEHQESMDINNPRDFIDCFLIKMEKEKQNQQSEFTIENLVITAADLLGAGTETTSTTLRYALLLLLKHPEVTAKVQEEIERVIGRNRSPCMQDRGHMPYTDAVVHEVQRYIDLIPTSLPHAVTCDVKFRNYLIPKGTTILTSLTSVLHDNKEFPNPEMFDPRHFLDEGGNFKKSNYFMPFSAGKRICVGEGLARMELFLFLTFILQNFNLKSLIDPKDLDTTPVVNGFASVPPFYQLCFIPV

CDK4/Cyclin D3 = CDK4/Cyclin D3 (Homo sapiens, UniProt P11802); assay: Inhibition of CDK4/Cyclin D3 (unknown origin) using FAM-labeled peptide as substrate preincubated for 10 mins followed by substrate addition measured after 60 mins in presence of ATP by caliper mobility shift assay; format: protein-complex assay
[28] = target: Receptor-interacting serine/threonine-protein kinase 1 (Homo sapiens) (UniProt Q13546); assay: Inhibition of human RIPK1 using ATP and substrate at 10 uM incubated for 120 mins by ADP-glo based luminescence assay

Activin receptor type-1B, sequence (P36896 whole entry): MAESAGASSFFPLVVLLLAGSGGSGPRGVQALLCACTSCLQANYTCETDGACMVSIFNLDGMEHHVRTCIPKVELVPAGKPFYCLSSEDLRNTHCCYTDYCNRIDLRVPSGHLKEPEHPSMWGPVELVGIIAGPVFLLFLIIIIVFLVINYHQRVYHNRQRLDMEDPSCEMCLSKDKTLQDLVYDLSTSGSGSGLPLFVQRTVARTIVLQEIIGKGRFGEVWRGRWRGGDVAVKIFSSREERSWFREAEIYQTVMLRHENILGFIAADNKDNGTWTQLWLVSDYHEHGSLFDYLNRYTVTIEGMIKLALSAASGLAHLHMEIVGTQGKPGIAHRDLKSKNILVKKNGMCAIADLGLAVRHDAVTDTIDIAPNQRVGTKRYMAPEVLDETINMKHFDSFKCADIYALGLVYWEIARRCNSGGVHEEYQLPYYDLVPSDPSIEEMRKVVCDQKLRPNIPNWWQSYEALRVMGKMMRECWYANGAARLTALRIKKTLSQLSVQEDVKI

O=C(O)c1ccc(-c2nc(-c3ccc4c(c3)OCO4)c(-c3ccccn3)[nH]2)cc1
IC50 (Activin receptor type-1B): 158 nM

CC1(C)C(=O)c2cc3nccc(Nc4n[nH]c5ccc(F)cc45)c3cc2S1(=O)=O
EC50 (HT-29 [1]): > 20000 nM

C=C1c2cc3nccc(Nc4ccc5scnc5c4)c3cc2S(=O)(=O)C1(C)C
EC50 (HT-29 [1]): 1030 nM

O=C1CS(=O)(=O)c2cc3c(Nc4ccc5scnc5c4)ccnc3cc21
EC50 (HT-29 [1]): 3810 nM

CC1(O)c2cc3nccc(Nc4ccc5scnc5c4)c3cc2S(=O)(=O)C1(C)C (stereo not drawn)
EC50 (HT-29 [1]): > 20000 nM

CC1COC2(CS(=O)(=O)c3cc4c(Nc5ccc6scnc6c5)ccnc4cc32)O1 (stereo not drawn)
EC50 (HT-29 [1]): 1070 nM

CC1(C)C(O)(C2CC2)c2cc3nccc(Nc4ccc5scnc5c4)c3cc2S1(=O)=O (stereo not drawn)
EC50 (HT-29 [1]): > 20000 nM

CC1(C)C(O)c2cc3nccc(Nc4ccc5scnc5c4)c3cc2S1(=O)=O (stereo not drawn)
EC50 (HT-29 [1]): 2190 nM

Cc1ccc(O)cc1Nc1ccnc2cc3c(cc12)S(=O)(=O)C(C)(C)C3=O
EC50 (HT-29 [1]): 430 nM
Activity (HT-29 [2]): > 30%

CCC1(C)C(=O)c2cc3nccc(Nc4ccc5scnc5c4)c3cc2S1(=O)=O (stereo not drawn)
EC50 (HT-29 [1]): > 20000 nM

O=S1(=O)CC2(COC2)c2cc3nccc(Nc4ccc5scnc5c4)c3cc21
EC50 (HT-29 [1]): > 20000 nM

CC1(C)C(=O)c2cc3nccc(Nc4cc(O)ccc4F)c3cc2S1(=O)=O
EC50 (HT-29 [1]): 330 nM
Activity (HT-29 [2]): > 30%

O=S1(=O)CC2(CCCO2)c2cc3nccc(Nc4ccc5scnc5c4)c3cc21 (stereo not drawn)
EC50 (HT-29 [1]): 3960 nM

Cc1n[nH]c(Nc2ccnc3cc4c(cc23)S(=O)(=O)C(C)(C)C4=O)c1C
EC50 (HT-29 [1]): > 20000 nM

CC1(C)C(=O)c2cc3nccc(Nc4ccc5scnc5c4)c3cc2S1(=O)=O
EC50 (HT-29 [1]): 2230 nM

CC1(CC2CC2)C(=O)c2cc3nccc(Nc4ccc5scnc5c4)c3cc2S1(=O)=O (stereo not drawn)
EC50 (HT-29 [1]): > 20000 nM

O=S1(=O)CC2(OCCO2)c2cc3nccc(Nc4ccc5scnc5c4)c3cc21
inhibition at 20 min, 10 µM (CYP1A2): 37%
CLH [3]: 60.5 mL/min/kg
EC50 (MEF): 540 nM
Kd [4]: 7.2 nM
inhibition [5]: Active
half-life [6]: 28.8 min
Papp A→B [7]: 35.2 ×10⁻⁶ cm/s
half-life [8]: 20.3 min
inhibition at 20 min, 10 µM (CYP3A4 [9]): 9.6%
inhibition at 20 min, 10 µM (CYP3A4 [10]): -13.7%
IC50 [11]: 152 nM
IC50 [12]: > 10000 nM
Activity (Mus musculus [13]): Active
Activity (Mus musculus [14]): Active
CLH [15]: 269 mL/min/kg
IC50 (Activin receptor type-1B): 3740 nM
fraction unbound [16]: 0.029
fraction unbound [17]: 0.013
Papp B→A [18]: 25.3 ×10⁻⁶ cm/s
efflux ratio [19]: 0.72
IC50 [20]: 7770 nM
inhibition [21]: inactive
Kd [22]: 5950 nM
IC50 [23]: 1360 nM
inhibition at 20 min, 10 µM (CYP2D6): -5.26%
EC50 (HT-29 [1]): 420 nM
IC50 [24]: > 30000 nM
IC50 [25]: > 10000 nM
fraction unbound [26]: 0.027
inhibition at 20 min, 10 µM (CYP2C9): -6.33%
Activity (Mus musculus [27]): Active
inhibition at 20 min, 10 µM (CYP2C19): 19.9%
IC50 (CDK4/Cyclin D3): > 10000 nM
inhibition [28]: inactive

CC1(C)C(=O)c2cc3nccc(Nc4cc(O)c(F)cc4F)c3cc2S1(=O)=O
EC50 (HT-29 [1]): 1030 nM
Activity (HT-29 [2]): > 30%

CC(C)S(=O)(=O)c1ccc2nccc(Nc3ccc4scnc4c3)c2c1
EC50 (MEF): 2510 nM
inhibition [5]: Active
EC50 (HT-29 [1]): 1510 nM

O=S1(=O)CCc2cc3nccc(Nc4ccc5scnc5c4)c3cc21
EC50 (HT-29 [1]): 2280 nM
